Results published in paper PMC8963331 (Toxicological Sciences, 2022).

Tests used:
[1] = Rat repeat-dose toxicity studies: plasma toxicokinetics; assay type: in vivo; details: rat; 1000 mg/kg/day
[2] = tested on: Time-mated female rabbits; assay: Rabbit embryo–fetal development; assay type: in vivo; details: for Corpora lutea (mean ± SD) / Implantation sites (mean ± SD) / Preimplantation loss (mean ± SD) / Total resorptions (mean ± SD) / Females with live fetuses / Pregnant females: rabbit EFD; for Females with live fetuses / Pregnant females: 22 total females
In short: (§1)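 Time-mated female rabbits, 6–8 months old at dosing start, gavaged daily (10 ml/kg) with vehicle or 10, 30 or 60 mg/kg/day test compound over GDs 7–19; n = 22/group plus a toxicokinetic group. Cesarean-section endpoints: corpora lutea, implantation sites, preimplantation loss, resorptions. Fetuses weighed and examined externally, viscerally and, after evisceration and Alizarin Red S staining, skeletally. Fetal weights analysed by ANCOVA with Dunnett's test, litter size as covariate.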

[3] = Rabbit embryo–fetal development; assay type: in vivo; details: female, rabbit, in vivo, oral
In short: as §1

[4] = Human plasma protein binding; assay type: in vitro ADME
[5] = Rabbit EFD study: maternal and fetal plasma toxicokinetics; assay type: in vivo
[6] = Rat embryo–fetal development; assay type: in vivo; details: female, rat, in vivo, oral
In short: (§2)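 Time-mated female Crl:CD Sprague Dawley rats, 10–12 weeks old at dosing start, gavaged daily (10 ml/kg) with 0 (vehicle), 30, 100 or 1000 mg/kg/day test compound on GDs 6–17; n = 22/group plus a toxicokinetic group. Cesarean-section counts: corpora lutea, implantation sites, preimplantation loss, resorptions. Fetuses weighed and checked for external, visceral and skeletal (Alizarin Red S, after evisceration) abnormalities. Fetal weights compared by ANCOVA/Dunnett with litter size as covariate.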

[7] = tested on: Time-mated female rats; assay: Rat embryo–fetal development; assay type: in vivo; details: for Corpora lutea (mean ± SD) / Implantation sites (mean ± SD) / Preimplantation loss (mean ± SD) / Total resorptions (mean ± SD) / Females with live fetuses / Pregnant females: rat EFD; for Females with live fetuses / Pregnant females: 22 total females
In short: as §2

[8] = maternal rabbit, GD 19, 30 and 60 mg/kg/day

## Cc1cc(Nc2cc3ncccc3c(N[C@@H]3C[C@H]4CC[C@@H](C3)N4CCC#N)n2)n[nH]1 [izencitinib, Izencitinib]
[1]
  plasma Cave:uncorrected JAK IC50 ratio: 1–3 ×
[2]; rabbit
  effects on fetal parameters: no effects
[2]; 10 mg/kg/day oral GDs 7–19
  Corpora lutea (mean ± SD): 10 ± 1.7
  Implantation sites (mean ± SD): 10 ± 1.6
  Preimplantation loss (mean ± SD): 1.0 ± 0.8
  Total resorptions (mean ± SD): 0 ± 0.4
  Females with live fetuses: 20
  Pregnant females: 22
[2]; 30 mg/kg/day oral GDs 7–19
  Corpora lutea (mean ± SD): 11 ± 2.0
  Implantation sites (mean ± SD): 10 ± 1.9
  Preimplantation loss (mean ± SD): 1.0 ± 0.9
  Total resorptions (mean ± SD): 0 ± 0.4
  Females with live fetuses: 21
  Pregnant females: 21
[2]; 60 mg/kg/day oral GDs 7–19
  Corpora lutea (mean ± SD): 11 ± 2.3
  Implantation sites (mean ± SD): 10 ± 2.8
  Preimplantation loss (mean ± SD): 1.0 ± 1.5
  Total resorptions (mean ± SD): 1 ± 1.6
  Females with live fetuses: 21
  Pregnant females: 22
[2]; rabbit, any dose
  effects on cesarean section parameters: no adverse effects
[2]; rabbit, up to 60 mg/kg/day
  tolerability: well tolerated
[3]
  NOAEL: 60 mg/kg/day
[4]
  fraction unbound: 0.146
[5]; maternal rabbit, 10 mg/kg/day
  plasma Cave:protein-corrected JAK IC50 ratio: < 1 ×
  plasma Cave:uncorrected JAK IC50 ratio: < 1 ×
[5]; maternal rabbit, GD 7, 10 mg/kg/day oral
  Mean Cave: 0.365 ng/mL
[5]; maternal rabbit, GD 7, 30 mg/kg/day oral
  Mean Cave: 3.28 ng/mL
[5]; maternal rabbit, GD 7, 60 mg/kg/day oral
  Mean Cave: 21.8 ng/mL
[5]; maternal rabbit, GD 19, 10 mg/kg/day oral
  Mean Cave: 0.754 ng/mL
[5]; maternal rabbit, GD 19, 30 mg/kg/day
  plasma Cave:uncorrected JAK IC50 ratio: 1 ×
[5]; maternal rabbit, GD 19, 30 mg/kg/day oral
  Mean Cave: 18.7 ng/mL
[5]; maternal rabbit, GD 19, 60 mg/kg/day
  plasma Cave:uncorrected JAK IC50 ratio: 6 ×
[5]; maternal rabbit, GD 19, 60 mg/kg/day oral
  Mean Cave: 76.7 ng/mL
[5]; [8]
  plasma Cave:protein-corrected JAK IC50 ratios: < 1 ×
  time at supratherapeutic plasma levels: 6 to 9 h
[5]; rabbit EFD study, 60 mg/kg/day, vs human 300 mg QD
  nonclinical:clinical AUC ratio at the NOAEL: 33 fold
[5]; rabbit fetuses, undetectable, limit of quantitation
  fetal plasma concentrations, all other samples: < 1 ng/mL
[5]; rabbit, fetal plasma, oral, 60 mg/kg/day
  concentration at 3 h: 1.55 ng/mL
[6]
  NOAEL: 1000 mg/kg/day
[7]; 30 mg/kg/day oral GDs 6–17
  Corpora lutea (mean ± SD): 14 ± 2.0
  Implantation sites (mean ± SD): 14 ± 2.0
  Preimplantation loss (mean ± SD): 1.0 ± 0.9
  Total resorptions (mean ± SD): 0 ± 0.6
  Females with live fetuses: 22
  Pregnant females: 22
[7]; 100 mg/kg/day oral GDs 6–17
  Corpora lutea (mean ± SD): 14 ± 2.3
  Implantation sites (mean ± SD): 13 ± 1.8
  Preimplantation loss (mean ± SD): 1.0 ± 1.2
  Total resorptions (mean ± SD): 0 ± 0.7
  Females with live fetuses: 22
  Pregnant females: 22
[7]; 1000 mg/kg/day oral GDs 6–17
  Corpora lutea (mean ± SD): 14 ± 1.7
  Implantation sites (mean ± SD): 13 ± 1.9
  Preimplantation loss (mean ± SD): 1.0 ± 1.0
  Total resorptions (mean ± SD): 0 ± 1.1
  Females with live fetuses: 22
  Pregnant females: 22
[7]; rat, all doses
  effects on cesarean section parameters: no effects
  fetal external, visceral, or skeletal malformations: no observations
